{"source": "ChEMBL document CHEMBL1122635", "about": "“Synthesis and physicochemical and neurotoxicity studies of 1-(4-substituted-2,5-dihydroxyphenyl)-2-aminoethane analogues of 6-hydroxydopamine” (1984)", "key": {"[1]": {"test_system": "Rattus norvegicus", "assay": "Ability to inhibit norepinephrine uptake in rat atria was determined at 243 umol/kg", "format": "functional", "method_in_brief": "(§1)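 Male Sprague-Dawley rats (120 ± 10 g) got the dose in 0.9% saline with 0.1% ascorbic acid, 0.2 mL i.v. via the left femoral vein under light halothane. Controls got vehicle. At 24 h, atria were cut into four 10-15 mg pieces and incubated 30 min at 37 °C under 95% O2/5% CO2 in Krebs-Ringer bicarbonate (pH 7.35) with 10^-7 M [3H]NE. A 10 min washout followed, then HClO4 extracts were counted. Inhibition = control minus treated, 12 determinations from 3 rats, mean ± SD.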"}, "[2]": {"test_system": "Rattus norvegicus", "assay": "Ability to inhibit norepinephrine uptake in rat atria was determined at 97 umol/kg", "format": "functional", "method_in_brief": "as §1"}, "[3]": {"test_system": "Rattus norvegicus", "assay": "Ability to inhibit norepinephrine uptake in rat atria was determined at 486 umol/kg", "format": "functional", "method_in_brief": "as §1"}, "[4]": {"test_system": "Rattus norvegicus", "assay": "Ability to inhibit norepinephrine uptake in rat atria was determined at 49 uM/kg", "format": "functional", "method_in_brief": "as §1"}, "[5]": {"test_system": "Rattus norvegicus", "assay": "Ability to inhibit norepinephrine uptake in rat atria was determined at 122 umol/kg", "format": "functional", "method_in_brief": "as §1"}, "[6]": {"test_system": "Rattus norvegicus", "assay": "Ability to inhibit norepinephrine uptake in rat atria was determined at 24 uM/kg", "format": "functional", "method_in_brief": "as §1"}, "[7]": {"test_system": "Rattus norvegicus", "assay": "Ability to inhibit norepinephrine uptake in rat atria was determined at 73 uM/kg", "format": "functional", "method_in_brief": "as §1"}, "[8]": {"test_system": "Rattus norvegicus", "assay": "Ability to inhibit norepinephrine uptake in rat atria was determined at 730uM/kg; b denotes 'Rats expired with in 30 min after injection'", "format": "functional, organism-based", "method_in_brief": "as §1"}, "[9]": {"test_system": "Rattus norvegicus", "assay": "Ability to inhibit norepinephrine uptake in rat atria was determined at 365 umol/kg", "format": "functional", "method_in_brief": "as §1"}, "[10]": {"test_system": "Rattus norvegicus", "assay": "Ability to inhibit norepinephrine uptake in rat atria was determined at 486uM/kg; b denotes 'Rats expired with in 30 min after injection'", "format": "functional, organism-based", "method_in_brief": "as §1"}, "[11]": {"test_system": "Rattus norvegicus", "assay": "Ability to inhibit norepinephrine uptake in rat atria was determined at122uM/kg; b denotes 'Rats expired with in 30 min after injection'", "format": "functional, organism-based", "method_in_brief": "as §1"}, "[12]": {"test_system": "Rattus norvegicus", "assay": "Ability to inhibit norepinephrine uptake in rat atria was determined at 365uM/kg; b denotes 'Rats expired with in 30 min after injection'", "format": "functional, organism-based", "method_in_brief": "as §1"}, "[13]": {"test_system": "Rattus norvegicus", "assay": "Ability to inhibit norepinephrine uptake in rat atria was determined at 243uM/kg; b denotes 'Rats expired with in 30 min after injection'", "format": "functional, organism-based", "method_in_brief": "as §1"}}, "data": [{"smiles": "NCCc1cc(O)c(O)cc1O", "note": "[OXIDOPAMINE]", "values": [{"measurement": "inhibition in vivo at 243 µmol/kg", "setting": "[1]", "value": 85, "unit": "%"}, {"measurement": "inhibition in vivo at 97 µmol/kg", "setting": "[2]", "value": 79, "unit": "%"}, {"measurement": "inhibition in vivo at 486 µmol/kg", "setting": "[3]", "value": 87, "unit": "%"}, {"measurement": "Inhibition", "setting": "[4]", "value": 68, "unit": "%"}, {"measurement": "inhibition in vivo at 122 µmol/kg", "setting": "[5]", "value": 79, "unit": "%"}, {"measurement": "Inhibition", "setting": "[6]", "value": 45, "unit": "%"}, {"measurement": "Inhibition", "setting": "[7]", "value": 74, "unit": "%"}]}, {"smiles": "N#Cc1cc(O)c(CCN)cc1O", "values": [{"measurement": "inhibition in vivo at 486 µmol/kg", "setting": "[3]", "value": 0, "unit": "%"}]}, {"smiles": "NCCc1cc(O)c(Cl)cc1O", "values": [{"measurement": "inhibition in vivo at 486 µmol/kg", "setting": "[3]", "value": 0, "unit": "%"}]}, {"smiles": "NCCc1cc(O)ccc1O", "values": [{"measurement": "inhibition in vivo at 486 µmol/kg", "setting": "[3]", "value": 0, "unit": "%"}]}, {"smiles": "COc1cc(O)c(CCN)cc1O", "values": [{"measurement": "inhibition", "setting": "[8]", "value": "Rats expired within 30min after injection"}, {"measurement": "inhibition in vivo at 365 µmol/kg", "setting": "[9]", "value": 26, "unit": "%"}, {"measurement": "inhibition", "setting": "[10]", "value": "Rats expired within 30min after injection"}]}, {"smiles": "Cc1cc(O)c(CCN)cc1O", "values": [{"measurement": "inhibition in vivo at 243 µmol/kg", "setting": "[1]", "value": 27, "unit": "%"}, {"measurement": "inhibition", "setting": "[8]", "value": "Rats expired within 30min after injection"}, {"measurement": "inhibition in vivo at 365 µmol/kg", "setting": "[9]", "value": 24, "unit": "%"}, {"measurement": "inhibition in vivo at 122 µmol/kg", "setting": "[5]", "value": 19, "unit": "%"}, {"measurement": "inhibition", "setting": "[10]", "value": "Rats expired within 30min after injection"}, {"measurement": "Inhibition", "setting": "[7]", "value": 16, "unit": "%"}]}, {"smiles": "NCCc1cc(O)c(Br)cc1O", "values": [{"measurement": "inhibition in vivo at 243 µmol/kg", "setting": "[1]", "value": 10, "unit": "%"}, {"measurement": "inhibition in vivo at 122 µmol/kg", "setting": "[5]", "value": 0, "unit": "%"}]}, {"smiles": "NCCc1cc(O)c(C(=O)O)cc1O", "values": [{"measurement": "inhibition in vivo at 486 µmol/kg", "setting": "[3]", "value": 0, "unit": "%"}]}, {"smiles": "NCCc1cc(O)c(N)cc1O", "values": [{"measurement": "inhibition in vivo at 97 µmol/kg", "setting": "[2]", "value": 91, "unit": "%"}, {"measurement": "inhibition", "setting": "[11]", "value": "Rats expired within 30min after injection"}, {"measurement": "inhibition", "setting": "[12]", "value": "Rats expired within 30min after injection"}, {"measurement": "inhibition", "setting": "[8]", "value": "Rats expired within 30min after injection"}, {"measurement": "inhibition", "setting": "[13]", "value": "Rats expired within 30min after injection"}, {"measurement": "Inhibition", "setting": "[4]", "value": 60, "unit": "%"}, {"measurement": "inhibition", "setting": "[10]", "value": "Rats expired within 30min after injection"}, {"measurement": "Inhibition", "setting": "[6]", "value": 20, "unit": "%"}, {"measurement": "Inhibition", "setting": "[7]", "value": 80, "unit": "%"}]}, {"smiles": "NCCc1cc(O)c([N+](=O)[O-])cc1O", "values": [{"measurement": "inhibition in vivo at 486 µmol/kg", "setting": "[3]", "value": 0, "unit": "%"}]}]}
